Rpn11 block – Rpn11 (PSMD14) deubiquitinase inhibitors, primary screen, biochemical, fluorescence polarization, uHTS | 26S proteasome non-ATPase regulatory subunit 14 (Homo sapiens), O00487 | human 26S proteasome, Ub4-pepOG fluorescence polarization; 20S core pre-blocked with epoxomicin | calls only at 20 µM | actives 0.59% (n = 360,000) | AID 588493, 2011;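 active = inhibition at 20 µM, scaled to each plate's controls, above about 33%, limit read from the data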
CRFR2-BP antag – antagonists of CRF-BP/CRF-R2 complex, primary screen, cell-based, HEK293, calcium dye fluorescence, uHTS. inhibition, % at 11.8 µM. actives 0.59% (n = 350,000). CRF-induced calcium fluorescence. AID 588475, 2011;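 active = inhibition of the ligand-induced calcium signal above about 50% at the single tested concentration, limit read from the data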
CSN deneddyl inh – inhibitors of CSN-mediated cullin deneddylation, primary screen, biochemical, fluorescence polarization, uHTS | COP9 signalosome complex subunit 5 (Homo sapiens), Q92905 | Purified CSN, SCF-Nedd8-OG deneddylation | inhibition, % at 12.5 µM | actives 0.38% (n = 360,000);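 active = pattern-corrected inhibition above about 35%, with an unprinted fluorescence ratio check between 0.5 and 1.5, limit read from the data, passing the limit was not always enough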;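 also: 0% = enzyme with substrate and 100% = substrate without enzyme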
Target sequence (Q92905 whole entry, looked up, one chain of several): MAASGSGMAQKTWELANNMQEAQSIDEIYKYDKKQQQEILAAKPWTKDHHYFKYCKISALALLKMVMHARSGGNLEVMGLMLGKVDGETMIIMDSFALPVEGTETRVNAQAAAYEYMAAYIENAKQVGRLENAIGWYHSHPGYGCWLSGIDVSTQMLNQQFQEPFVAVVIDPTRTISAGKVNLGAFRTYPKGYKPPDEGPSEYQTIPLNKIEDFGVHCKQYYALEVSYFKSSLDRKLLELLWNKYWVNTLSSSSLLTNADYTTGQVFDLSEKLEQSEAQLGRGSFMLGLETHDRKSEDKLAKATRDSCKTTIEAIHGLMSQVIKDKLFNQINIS
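Assay system: Purified human Csn5 enzyme expressed in HEK293T cells | Amount: Enzyme 0.24 nM | Measured by: Fluorescence polarization readout | Medium: Tris/NaCl/DTT buffer, pH 7.5 | Compound dosing: One concentration, 12.5 µM, 0.25% DMSO | Times: 90 min incubation of compound, enzyme and substrate at room temperature | Control set: no-enzyme wells high, enzyme-with-substrate wells low | Read-out: % inhibition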
TPT1 inh – Candida albicans TPT1 enzyme inhibitors, primary screen, biochemical, fluorescence polarization; recombinant caTPT1, FP RNA substrate dephosphorylation; inhibition, % at 5 µM; actives 0.81% (n = 300,000); AID 1962, 2009;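 active = inhibition above the mean of all tested compounds plus 3 SD, set per screening campaign, cut at about 24% in these data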;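 also: plate controls were DMSO alone for no effect and ferristatin control at 100 nM for full effect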
HNF4A DNA FP – change in binding of human HNF4A to DNA, primary screen, biochemical, fluorescence polarization, FITC-DNA; Hepatocyte nuclear factor 4-alpha (Homo sapiens), P41235; activity change, % at 10 µM; 1 h; actives 0.3% (n = 360,000); in the data active = activity change above about 30%, passing the limit was not always enough
Target sequence (P41235 whole entry, looked up): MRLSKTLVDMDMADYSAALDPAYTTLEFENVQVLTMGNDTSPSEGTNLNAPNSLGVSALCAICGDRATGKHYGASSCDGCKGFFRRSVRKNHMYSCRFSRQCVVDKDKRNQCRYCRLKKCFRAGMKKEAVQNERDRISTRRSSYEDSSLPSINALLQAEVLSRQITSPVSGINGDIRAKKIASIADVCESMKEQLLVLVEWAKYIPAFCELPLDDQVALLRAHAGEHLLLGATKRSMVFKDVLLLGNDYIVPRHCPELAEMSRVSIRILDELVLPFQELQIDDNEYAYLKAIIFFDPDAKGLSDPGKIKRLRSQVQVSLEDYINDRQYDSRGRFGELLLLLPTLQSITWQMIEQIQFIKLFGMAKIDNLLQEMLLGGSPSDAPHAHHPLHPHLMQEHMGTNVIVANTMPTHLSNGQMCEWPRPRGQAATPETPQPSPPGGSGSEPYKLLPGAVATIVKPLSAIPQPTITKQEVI
CRFR2-BP ag – agonists of CRF-BP/CRF-R2 complex, primary screen, cell-based, HEK293, calcium dye fluorescence, uHTS; CRF-binding protein / CRF receptor 2 complex (human); calcium dye fluorescence (FLIPR); percent of saturating CRF peptide response; activation, % at 13.2 µM; actives 0.46% (n = 350,000);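 active = activation of at least 50%, plus an integration ratio under a set limit after plate pattern correction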;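 also: plate controls were neutral control wells without compound for no effect and CRF at EC100 for full effect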
Rpn11 inh conf – Rpn11 (PSMD14) deubiquitinase inhibitors, confirmation, biochemical, fluorescence polarization, single concentration; purified human 26S proteasome, Ub4-pepOG fluorescence polarization; proteasome pretreated with epoxomicin; inhibition, % at 20 µM; actives 29% (n = 1,900); AID 602318, 2012; shares compounds with Rpn11 block
MMP-2 counter-1 – MMP-2 enzyme inhibition, confirmation, counter-screen for RPN11 inhibitor project, biochemical, fluorescence, single concentration; inhibition, % at 20 µM; recombinant MMP-2, FRET peptide cleavage fluorescence; shares compounds with Rpn11 block; actives 4% (n = 1,900);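 also: human MMP-2 activated beforehand with APMA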
Thrombin FP – bovine thrombin protease inhibition, confirmation, counter-screen for Rpn11 inhibitor project, biochemical, fluorescence polarization, single concentration; shares compounds with Rpn11 block; bovine thrombin cleavage of Ub4-pepOG; inhibition, % at 20 µM; actives 13% (n = 1,900); AID 602333, 2012;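 active = mean inhibition at least 40% at 20 µM, or signal 3 deviations below plate average, so some actives read negative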;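 also: plate controls were thrombin with DMSO for no effect and buffer wells lacking thrombin for full effect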
CSN deneddyl val – Csn5 deneddylation inhibitors, confirmation, biochemical, fluorescence polarization, single concentration, SCF-Nedd8OG substrate | shares compounds with CSN deneddyl inh | Csn5 deneddylation of SCF-Nedd8OG, 90 min | inhibition, % at 16.6 µM | actives 62% (n = 540) | AID 720654, 2013; in the data active = inhibition above about 50%;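 also: 0% = DMSO with enzyme and 100% = no enzyme wells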
MMP-2 counter-2 – MMP-2 protease inhibition counter-screen, confirmation, counter-screen for CSN deneddylation inhibitor project, biochemical, fluorescence, single concentration; actives 33% (n = 540); recombinant MMP-2, FRET substrate fluorescence, 60 min; inhibition, % at 16.6 µM; shares compounds with CSN deneddyl inh;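 active = corrected plate-normalized z-score of 5 or more, or -5 or less, or inhibition of 15% or more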;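 also: plate controls were DMSO wells with enzyme for no effect and buffer wells lacking MMP-2 for full effect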
Thrombin cntr – thrombin (bovine) inhibition, counter-screen for CSN hits | inhibition, % at 16.6 µM | bovine thrombin cleavage of Ub4-pepOG, fluorescence polarization | shares compounds with CSN deneddyl inh | actives 49% (n = 540);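 active = inhibition at or above a set limit, with a fluorescence interference ratio between 0.5 and a set maximum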
* marks the source's active call; other numbers are inactive results; i = inactive; · = not tested or not shown; + = active, no number. An excerpt weighted towards active compounds, which were near 2.3% of everything screened. Rule as the data show it, unless noted: active = inhibition above about 40%; inactive = the rest.

SMILES | Rpn11 block | CRFR2-BP antag | CSN deneddyl inh | TPT1 inh | HNF4A DNA FP | CRFR2-BP ag | Rpn11 inh conf | MMP-2 counter-1 | Thrombin FP | CSN deneddyl val | MMP-2 counter-2 | Thrombin cntr
O=C(/C=C/c1ccco1)Nc1scc(-c2ccccc2)c1C(=O)O | i | 19.0 | 37.8* | -0.4 | -35.5 | -1.1 | · | · | · | 25.2 | 9.4 | 6.3
Cc1ccc(CSc2nnc(SCC(=O)N/N=C/c3c[nH]c4ccccc34)s2)cc1 | + | -16.1 | 60.6* | · | 107.9* | 0.3 | 92.7* | 8.7 | 4.6 | 66.9* | 23.4* | 1.0
O=C(N/N=C/c1sc(=O)n(Cc2ccc(Br)cc2)c1Cl)c1ccco1 | + | 5.4 | 42.0* | 15.1 | 21.1 | 2.4 | -23.9 | 47.7* | 38.4 | 47.3 | 53.9* | 14.4
Cc1ccc([C@H]2C(C(=O)O)=CC[C@@H](c3cccc(C)c3)N2S(=O)(=O)c2ccc(C)cc2)cc1 | i | 12.5 | -4.6 | · | 3.3 | -0.5 | · | · | · | · | · | ·
O=c1c(CN2CCN(Cc3ccccc3F)C(CCO)C2)coc2ccccc12 (stereo unspecified) | i | -5.9 | 0.1 | 0.9 | 3.0 | -1.6 | · | · | · | · | · | ·
O=[N+]([O-])/C(C(=C(Cl)Cl)N1CCN(Cc2ccccc2)CC1)=C1\NCCN1Cc1ccc(Cl)nc1 | i | -9.0 | 0.8 | -11.3 | -2.8 | 6.8 | · | · | · | · | · | ·
O=C(O)c1ccc(NC(=S)NC(=O)c2ccc(-c3ccc(Br)cc3)o2)cc1 | + | 19.1 | 53.1* | -0.3 | -63.7 | -5.5 | 74.5* | 22.9 | 26.1 | 66.7* | 15.8* | 15.9*
CCOC(=O)C1(C)CCCN(C(=O)c2c(F)ccc(C)c2F)C1 (stereo unspecified) | i | · | 0.1 | · | 0.8 | · | · | · | · | · | · | ·
COc1ccc2c(c1OC)C(=O)N1c3cccc(Cl)c3C(=O)OC21 (stereo unspecified) | i | -4.3 | 2.6 | -0.2 | 1.9 | -2.0 | · | · | · | · | · | ·
Cc1ccc(C(=O)O)cc1-c1ccc(/C=C2/NC(=O)N(c3ccccc3)C2=O)o1 | + | -14.4 | 40.8* | 3.2 | -23.6 | 0.9 | 74.9* | 18.5 | 30.7 | · | 9.2 | 20.7*
CN(C)c1ccc2nc3ccc(=O)cc-3sc2c1 | i | 0.7 | 54.7* | · | -17.6 | 8.0 | · | · | · | 103.8* | 25.7* | 14.2
FC(F)(F)c1cnc(Sc2nc3nccc(-c4ccc(Cl)cc4)n3n2)c(Cl)c1 | i | 9.4 | 0.7 | 1.2 | -0.8 | 2.1 | · | · | · | · | · | ·
O=C(CSc1nc(-c2ccc(F)cc2)nc2c1Cc1ccccc1O2)Nc1cccc(C(=O)O)c1 | + | 0.8 | 42.7* | · | -87.0 | 0.0 | 0.0 | 1.6 | 82.2* | 6.2 | 30.1* | 5.7
CCC(=O)NNc1nc2c(F)cccc2s1 | i | -10.2 | -2.4 | 2.8 | -0.5 | -0.5 | · | · | · | · | · | ·
CC[n+]1c(/C=C2\Sc3ccccc3N2C)ccc2cccc(C)c21 | + | -166.9 | 70.3* | · | 155.6* | 124.1* | 95.8* | -51.0 | 156.9* | 12.3 | -10.6 | 32.5
CCC(Oc1ccccc1)C(=O)N1CCN(CC)CC1 (stereo unspecified) | i | -6.3 | -1.7 | -1.7 | 1.1 | -0.9 | · | · | · | · | · | ·
CC(C)(C)N(NC(=O)OCc1ccccc1)C(=O)c1ccccc1 | i | 8.3 | 3.9 | -4.8 | 1.9 | 0.5 | · | · | · | · | · | ·
O=C1NC(=S)S/C1=C\C=C\c1ccc([N+](=O)[O-])o1 | · | -51.7 | 67.4 | · | -63.6 | 47.5 | · | · | · | · | · | ·
COc1cc2sc3ccc(C#Cc4ccccn4)cc3c(=O)c2cc1OC | + | 17.3 | 54.4* | 2.7 | 174.8 | 1.2 | -14.6 | -37.7 | -2.8 | · | · | ·
N#Cc1c(NC(=O)c2ccc(Br)o2)n(-c2ccccc2)c2nc3ccccc3nc12 | + | -4.5 | 39.4* | 13.1 | 87.8* | 1.1 | 5.8 | -33.2 | -13.6 | 93.9* | 5.8 | 1.8
Cn1ccc2cc3c(cc21)CCN3C(=O)Nc1cccnc1 | + | 6.8 | 102.1* | 4.3 | 23.7 | 0.2 | 23.0 | -361.6 | -5.6 | 61.2* | -41.3* | 2.5
COc1ccc(-c2cc(NC=O)c3ncc(-c4ccc(C(C)=O)cc4)n3c2)cn1 | + | · | 42.3* | · | 21.7 | · | 26.1 | -8.6 | 10.8 | 99.8* | 5.3 | 3.0
C/C(=C\C(=O)c1c(O)cc(C)oc1=O)N(C)C | i | 2.0 | -4.0 | -8.3 | 1.0 | -1.0 | · | · | · | · | · | ·
CCO/C=C1/C(=O)N(c2ccc(OC)cc2)C(=O)c2ccccc21 | i | 35.0 | 11.8 | 1.4 | 4.0 | 3.5 | · | · | · | · | · | ·
CCCc1cc(=O)oc2cc(OCC(=O)Nc3ccc(S(N)(=O)=O)cc3)ccc12 | + | 2.0 | 104.2* | 0.7 | -34.1 | 3.0 | 6.0 | 67.1* | -9.5 | -3.3 | 45.9* | 32.0*
CCCc1cc(=O)oc2cc(OCC(=O)NCc3cccs3)ccc12 | i | 14.1 | 7.9 | -1.1 | 4.6 | -0.9 | · | · | · | · | · | ·
Cc1cc(C)n(CCc2nc(-c3ccc(C(C)(C)C)cc3)cs2)n1 | i | 0.7 | 0.2 | 1.9 | 0.1 | -1.6 | · | · | · | · | · | ·
C/C(=N\Nc1ccc([N+](=O)[O-])cc1)c1ccc(-n2nncc2C)cc1 | + | -26.8 | 44.5 | 24.0 | 21.0 | 3.6 | 20.2 | -0.3 | -16.6 | · | · | ·

Bioassay records: PubChem BioAssay, several laboratories
